Assay results published in ChEMBL document CHEMBL1145348, “Synthesis and biochemical evaluation of a range of potent benzyl imidazole-based compounds as potential inhibitors of the enzyme complex 17alpha-hydroxylase/17,20-lyase (P450(17alpha))” (Bioorg Med Chem Lett, 2006).

Assays:
[1] = target: T1, Steroid 17-alpha-hydroxylase/17,20 lyase (Rattus norvegicus, UniProt P11715); assay: Inhibition of rat microsomal 17-alpha-hydroxylase component of P450-17alpha
T1 sequence (P11715 whole entry): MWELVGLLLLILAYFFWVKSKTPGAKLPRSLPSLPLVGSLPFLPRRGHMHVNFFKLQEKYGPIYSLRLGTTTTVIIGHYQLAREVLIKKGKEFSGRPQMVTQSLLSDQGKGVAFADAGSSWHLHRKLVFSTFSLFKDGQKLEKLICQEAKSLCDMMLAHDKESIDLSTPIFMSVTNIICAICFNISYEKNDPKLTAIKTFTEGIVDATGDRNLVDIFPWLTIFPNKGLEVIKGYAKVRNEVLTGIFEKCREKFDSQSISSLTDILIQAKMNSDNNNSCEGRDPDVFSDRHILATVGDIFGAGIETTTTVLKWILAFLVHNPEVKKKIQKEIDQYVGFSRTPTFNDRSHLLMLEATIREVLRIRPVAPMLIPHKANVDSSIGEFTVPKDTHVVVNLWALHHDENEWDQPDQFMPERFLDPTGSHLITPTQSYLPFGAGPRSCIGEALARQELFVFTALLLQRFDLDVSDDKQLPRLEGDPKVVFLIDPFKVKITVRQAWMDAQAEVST
Outline: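 Microsomal enzyme (final 0.16 mg/mL) preincubated mixture at 37 °C, 15 min reaction in 50 mM sodium phosphate pH 7.4 with NADPH generating system and radiolabelled progesterone (1.5 μM); inhibitor in ethanol. Ether extraction, TLC (DCM/ethyl acetate 7:3) with carrier steroids, ³H counting against uninhibited controls. IC50 from ≥5 concentrations in triplicate by linear regression of inhibition versus log[I].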

[2] = target: T1, Steroid 17-alpha-hydroxylase/17,20 lyase; assay: Inhibition of rat microsomal 17,20-lyase component of P450-17alpha
Outline: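 Rat testicular microsomes (final 0.23 mg/mL protein) incubated at 37 °C for 30 min in 50 mM sodium phosphate pH 7.4 with NADPH generating system and radiolabelled 17α-hydroxyprogesterone (1 μM), inhibitor added in ethanol. Ether extraction, TLC (DCM/ethyl acetate 4:1) with carrier steroids, ³H scintillation counting versus no-inhibitor controls. IC50 from five or more concentrations in triplicate, linear regression of inhibition versus log[I].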

Row | Structure (SMILES) | IC50 [1] | IC50 [2]
1 | O=[N+]([O-])c1ccc(Cn2ccnc2)cc1 | 25.4 µM | 7.17 µM
2 | Clc1cc(Cl)cc(Cn2ccnc2)c1 | 22.6 µM | 3.34 µM
3 | Brc1cc(Br)cc(Cn2ccnc2)c1 | 25.9 µM | 3.16 µM
4 | FC(F)(F)c1cc(Cn2ccnc2)cc(C(F)(F)F)c1 | 245 µM | 19.5 µM
5 | Fc1ccc(Cn2ccnc2)cc1F | 70.7 µM | 9.6 µM
6 | Clc1ccc(Cn2ccnc2)cc1Cl | 12.2 µM | 2.07 µM
7 | Fc1cc(F)cc(Cn2ccnc2)c1 | 83.1 µM | 11.8 µM
8 | c1ccc(Cn2ccnc2)cc1 [BENZYLIMIDAZOLE] | 215 µM | 39.1 µM
9 | CC(=O)N1CCN(c2ccc(OCC3COC(Cn4ccnc4)(c4ccc(Cl)cc4Cl)O3)cc2)CC1 (configuration not stated) [KETOCONAZOLE] | 3.76 µM | 1.66 µM

Second part, the compound after the results:

Row | IC50 [1] | IC50 [2] | Structure (SMILES)
10 | 72.1 µM | 8.22 µM | Oc1ccc(Cn2ccnc2)cc1
11 | 53.4 µM | 6.76 µM | Brc1ccc(Cn2ccnc2)cc1
12 | 50.6 µM | 8.81 µM | Cc1ccc(Cn2ccnc2)cc1
13 | 40.3 µM | 7.67 µM | N#Cc1ccc(Cn2ccnc2)cc1
14 | 86.6 µM | 18.4 µM | Fc1ccc(Cn2ccnc2)cc1
15 | 10.1 µM | 1.58 µM | Ic1ccc(Cn2ccnc2)cc1
16 | 31.6 µM | 2.81 µM | Clc1ccc(Cn2ccnc2)cc1
